Assay results reported in publication PMC4629064 (Acta Pharmaceutica Sinica. B, 2014).
Values after ≈ are worked out from the molar mass of the structure shown. Values joined by “and” are separate entries in the source; they are usually repeats but may differ in a detail not shown here. Equal entries are not always repeated.

Assays:
[1] = Solubility of BA and BA–PC in water or octanol; assay type: physicochemical; details: octanol, 37 °C, organic solvent or mixture, thermodynamic from solid
[2] = Dispersible uniformity and stability in water; assay type: physicochemical; details: dispersed in water, 37 °C
How it was run: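 Free test compound dispersed in water by simple agitation, alongside its phospholipid complex and complex-loaded self-microemulsifying formulation (drug:phospholipid molar ratios 1:1, 1:1.5, 1:2). Samples held at 37 °C in a water bath. Drug in the upper solution quantified by UV spectrophotometry at 316 nm at 0, 4, 8, 12 and 24 h. Bottles inspected visually for bottom precipitate.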

[3] = Caco-2 cell permeation study; assay type: in vitro ADME; details: human, Caco-2, pH 6.8
Caco-2 cells = test: Caco-2 cell permeation study; assay type: in vitro ADME; details: apical to basolateral, 187.5 μg/mL of BA, pH 6.8, 37 °C; mean±SD, n=3
[4] = tested on: intestine segments (duodenum and jejunum, ileum, colon); test: In situ single-pass intestinal perfusion; assay type: in vivo, Sprague-Dawley rats; details: rat SPIP, 750 μg/mL BA in KR buffer pH 6.0, mean±SD, n=6
[5] = Oral bioavailability of BA–PC–SMEDDS and BA suspensions; details: both, Sprague-Dawley, rat, in vivo, 75 mg

## O=C(O)[C@H]1O[C@@H](Oc2cc3oc(-c4ccccc4)cc(=O)c3c(O)c2O)[C@H](O)[C@@H](O)[C@@H]1O [BA, 5,6-dihydroxy-4-oxygen-2-phenyl-4H-1-benzopyran-7-β-D-glucopyranoseacid]
[1]
  solubility at 48 h: 136 ± 12 µg/mL (≈ 305 µM)
[2]
  Precipitate at the bottom of the bottles (visual): precipitates
[2]; initially
  Concentration of BA in the upper solution, initially: nearly zero
[3]
  Papp A→B at 180 min, 187.5 μg/mL: 0.119 ± 0.092 ×10⁻⁶ cm/s
  Papp B→A at 180 min, 187.5 μg/mL: 0.365 ± 0.096 ×10⁻⁶ cm/s
  efflux ratio at 180 min, 187.5 μg/mL: 3.07
Caco-2 cells
  Papp through Caco-2 monolayer: 0.037 ×10^−6, cm/s and 0.037±0.012 ×10^−6, cm/s
[4]; colon
  Peff, Colon: 0.506±0.088 ×10^−4, cm/s
[4]; duodenum+jejunum
  Peff, Duodenum+jejunum: 0.139±0.035 ^⁎ ×10^−4, cm/s
[4]; ileum
  Peff, Ileum: 0.252±0.081 ^⁎ ×10^−4, cm/s
[5]
  AUC: 7610 ± 1580 ng·h/mL
  Cmax: 1840 ± 470 ng/mL
  Tmax: 1.5 h
